ChEMBL document CHEMBL1141034, “Optimization of the in vitro and in vivo properties of a novel series of 2,4,5-trisubstituted imidazoles as potent cholecystokinin-2 (CCK2) antagonists” (J Med Chem, 2005)
Calls of active or inactive are those of the source. No cut-off for these calls is given here.

Target: T1, Cholecystokinin receptor type A (Cavia porcellus, UniProt Q63931)
T1 sequence (Q63931 whole entry): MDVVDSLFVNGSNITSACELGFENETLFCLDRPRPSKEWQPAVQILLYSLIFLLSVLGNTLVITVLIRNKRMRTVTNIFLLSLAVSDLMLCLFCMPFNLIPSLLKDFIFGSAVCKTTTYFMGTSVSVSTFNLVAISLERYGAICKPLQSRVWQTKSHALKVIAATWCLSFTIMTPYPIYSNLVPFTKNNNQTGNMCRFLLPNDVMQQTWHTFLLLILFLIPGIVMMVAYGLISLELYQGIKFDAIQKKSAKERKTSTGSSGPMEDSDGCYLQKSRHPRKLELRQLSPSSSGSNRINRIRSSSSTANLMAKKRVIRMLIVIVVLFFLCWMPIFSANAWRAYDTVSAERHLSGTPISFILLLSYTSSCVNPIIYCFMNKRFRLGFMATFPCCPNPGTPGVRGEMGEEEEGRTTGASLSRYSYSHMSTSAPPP
Test: Concentration required to inhibit the binding of 20 pM [125I]BH-CCK-8S radioligand to guinea pig pancreas CCK1 receptor
Settings: not given
Procedure, shortened: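 CCK1 sites on guinea pig pancreatic cells. Competition with 20 pM [125I]BH-CCK-8S, reported as pKI. At least three separate experiments give ± SEM. Where only two experiments were run, no error is given (approximate SEM 0.1 log units).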

Ki [nM] | SMILES
1320 | O=C(O)c1cccc(NC(=O)c2[nH]c(-c3ccccc3)nc2CCC23CC4CC(CC(C4)C2)C3)c1
794 | Cc1ccccc1-c1nc(CCC23CC4CC(CC(C4)C2)C3)c(C(=O)Nc2ccc(N(C)C)c(C(=O)O)c2)[nH]1
562 | Cc1ccccc1-c1nc(C(=O)Nc2ccc(F)c(C(=O)O)c2)c(CCC23CC4CC(CC(C4)C2)C3)[nH]1
324 | O=C(O)c1cccc(NC(=O)c2[nH]c(C34CCC(CC3)CC4)nc2CCC23CC4CC(CC(C4)C2)C3)c1
123 | Cc1cc(C)c(-c2nc(C(=O)Nc3ccc(C)c(C(=O)O)c3)c(CCC34CC5CC(CC(C5)C3)C4)[nH]2)c(C)c1
126 | O=C(O)c1cccc(NC(=O)c2[nH]c(C3CCCCCC3)nc2CCC23CC4CC(CC(C4)C2)C3)c1
2880 | CC(C)(C)c1nc(C(=O)Nc2cccc(C(=O)O)c2)c(CCC23CC4CC(CC(C4)C2)C3)[nH]1
661 | Cc1ccccc1-c1nc(C(=O)Nc2cccc(C(=O)O)c2)c(CCC(C)C)[nH]1
1120 | CCCc1nc(C(=O)Nc2cccc(C(=O)O)c2)c(CCC23CC4CC(CC(C4)C2)C3)[nH]1
2340 | O=C(O)c1cccc(NC(=O)c2[nH]c(C3CC3)nc2CCC23CC4CC(CC(C4)C2)C3)c1
302 | Cc1ccccc1-c1nc(C(=O)Nc2cccc(CCC(=O)O)c2)c(CCC23CC4CC(CC(C4)C2)C3)[nH]1

Target: T2, Gastrin/cholecystokinin type B receptor (Canis lupus familiaris, UniProt P30552)
T2 sequence (P30552 whole entry): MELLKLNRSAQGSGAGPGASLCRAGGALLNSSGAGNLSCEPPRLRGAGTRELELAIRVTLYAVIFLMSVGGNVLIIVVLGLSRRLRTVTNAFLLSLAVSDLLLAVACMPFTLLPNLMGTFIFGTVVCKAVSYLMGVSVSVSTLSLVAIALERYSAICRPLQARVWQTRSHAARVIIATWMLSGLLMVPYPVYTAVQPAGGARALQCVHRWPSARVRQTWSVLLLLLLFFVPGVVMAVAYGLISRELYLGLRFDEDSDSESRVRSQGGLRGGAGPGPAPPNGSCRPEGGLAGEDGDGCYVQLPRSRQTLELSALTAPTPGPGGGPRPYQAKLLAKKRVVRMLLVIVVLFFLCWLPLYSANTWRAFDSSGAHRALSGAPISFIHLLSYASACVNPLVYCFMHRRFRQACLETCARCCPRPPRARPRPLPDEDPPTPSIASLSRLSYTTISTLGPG
Test: Concentration required to inhibit the binding of [125I]-BH-CCK-8S radioligand to canine gastric mucosa CCK2 receptor
Settings: not given
Procedure, shortened: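 Canine gastric mucosa. Competition with [125I]BH-CCK-8S for CCK2 binding sites, reported as pIC50 ± SEM.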

IC50 [nM] | SMILES
39.8 | Cc1cc(C)c(-c2nc(C(=O)Nc3ccc(C)c(C(=O)O)c3)c(CCC34CC5CC(CC(C5)C3)C4)[nH]2)c(C)c1
11.2 | Cc1ccc(NC(=O)c2[nH]c(C3(C)CCCCC3)nc2CCC23CC4CC(CC(C4)C2)C3)cc1C(=O)O

Target: T3, Gastrin/cholecystokinin type B receptor (Canis lupus familiaris) (UniProt P30552)
T3 sequence (whole entry): T2 sequence (P30552 whole entry)
Test: Percent inhibition (i.v., 3.0 mg/Kg) against dog CCK2 receptor
Settings: not given
Procedure, shortened: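 Conscious dogs given a bolus iv or intraduodenally during pentagastrin-stimulated acid secretion. Result is the peak percentage inhibition of acid output in the first four collection periods (1 h) after dosing, ± SEM, with the number of replicates stated.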

inhibition [%] | SMILES
76 | Cc1cc(C)c(-c2nc(C(=O)Nc3ccc(C)c(C(=O)O)c3)c(CCC34CC5CC(CC(C5)C3)C4)[nH]2)c(C)c1
54 | Cc1ccc(NC(=O)c2[nH]c(C3(C)CCCCC3)nc2CCC23CC4CC(CC(C4)C2)C3)cc1C(=O)O

Target: T4, Gastrin/cholecystokinin type B receptor (Mus musculus, UniProt P56481)
T4 sequence (P56481 whole entry): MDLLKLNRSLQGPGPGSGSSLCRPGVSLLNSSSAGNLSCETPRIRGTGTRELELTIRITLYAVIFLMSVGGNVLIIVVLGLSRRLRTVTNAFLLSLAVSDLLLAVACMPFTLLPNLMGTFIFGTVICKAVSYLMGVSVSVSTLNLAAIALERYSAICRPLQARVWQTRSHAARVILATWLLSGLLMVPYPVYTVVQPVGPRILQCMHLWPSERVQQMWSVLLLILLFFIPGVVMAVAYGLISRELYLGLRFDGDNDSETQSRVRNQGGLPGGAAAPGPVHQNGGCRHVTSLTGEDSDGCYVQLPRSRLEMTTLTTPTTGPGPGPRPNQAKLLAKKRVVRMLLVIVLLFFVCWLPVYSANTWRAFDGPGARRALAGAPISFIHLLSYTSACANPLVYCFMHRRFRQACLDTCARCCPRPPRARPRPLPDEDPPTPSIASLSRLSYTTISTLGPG
Test: Concentration required to inhibit the binding of 20 pM [125I]-BH-CCK-8S radioligand to mouse cortical membrane CCK2 receptor
Settings: not given
Procedure, shortened: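 Mouse cerebral cortex homogenates. Competition with 20 pM [125I]BH-CCK-8S for CCK2 sites, reported as pKI. At least three separate experiments give ± SEM. Where only two experiments were run, no error is given (approximate SEM 0.1 log units).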

Ki [nM] | SMILES
> 100000 | COC(=O)c1cccc(NC(=O)c2[nH]c(-c3ccccc3C)nc2CCC23CC4CC(CC(C4)C2)C3)c1
11200 | CNc1cccc(NC(=O)c2[nH]c(-c3ccccc3C)nc2CCC23CC4CC(CC(C4)C2)C3)c1
316 | O=C(O)c1cccc(NC(=O)c2[nH]c(-c3ccccc3)nc2CCC23CC4CC(CC(C4)C2)C3)c1
20.4 | O=C(O)c1cccc(NC(=O)c2[nH]c(C34CCC(CC3)CC4)nc2CCC23CC4CC(CC(C4)C2)C3)c1
3.02 | Cc1cc(C)c(-c2nc(C(=O)Nc3ccc(C)c(C(=O)O)c3)c(CCC34CC5CC(CC(C5)C3)C4)[nH]2)c(C)c1
3.31 | Cc1ccc(NC(=O)c2[nH]c(C3(C)CCCCC3)nc2CCC23CC4CC(CC(C4)C2)C3)cc1C(=O)O
8320 | Cc1ccccc1-c1nc(C(=O)Nc2cccc(C(=O)O)c2)c(CCC(C)C)[nH]1
> 100000 | Cc1cccc(NC(=O)c2[nH]c(-c3ccccc3C)nc2CCC23CC4CC(CC(C4)C2)C3)c1
6.92 | Cc1ccccc1-c1nc(C(=O)Nc2cccc(CCC(=O)O)c2)c(CCC23CC4CC(CC(C4)C2)C3)[nH]1

Tested on: not listed separately
Test: Lipophilicity was measured in octanol/buffer (pH 7.4)
Assay type: physicochemical
Settings: not given
Procedure, shortened: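 log D from partition between octanol and buffer at pH 7.4, given ± error.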

logD | SMILES
4.9 | Cc1cc(C)c(-c2nc(C(=O)Nc3ccc(C)c(C(=O)O)c3)c(CCC34CC5CC(CC(C5)C3)C4)[nH]2)c(C)c1
4.91 | Cc1ccc(NC(=O)c2[nH]c(C3(C)CCCCC3)nc2CCC23CC4CC(CC(C4)C2)C3)cc1C(=O)O

Target: T5, Gastrin/cholecystokinin type B receptor (Rattus norvegicus, UniProt P30553)
T5 sequence (P30553 whole entry): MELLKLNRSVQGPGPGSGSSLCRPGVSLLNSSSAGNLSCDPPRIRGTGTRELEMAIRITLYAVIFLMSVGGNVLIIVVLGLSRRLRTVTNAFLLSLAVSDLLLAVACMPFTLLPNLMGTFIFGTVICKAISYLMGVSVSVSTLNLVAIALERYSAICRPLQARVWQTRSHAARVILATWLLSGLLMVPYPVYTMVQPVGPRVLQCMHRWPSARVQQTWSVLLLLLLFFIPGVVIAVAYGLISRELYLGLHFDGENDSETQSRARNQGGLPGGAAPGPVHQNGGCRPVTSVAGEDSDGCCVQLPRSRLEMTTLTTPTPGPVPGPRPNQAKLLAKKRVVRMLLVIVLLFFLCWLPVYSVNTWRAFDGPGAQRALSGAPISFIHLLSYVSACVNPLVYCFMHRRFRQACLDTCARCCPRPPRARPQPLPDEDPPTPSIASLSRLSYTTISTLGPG
Test: Antagonist activity against CCK2 receptor estimated from single shifts of pentagastrin concentration-effect curves in the isolated rat stomach
Assay type: functional, tissue-based
Settings: read-out: pA2 (converted)

Kb [nM] | SMILES
3.31 | Cc1cc(C)c(-c2nc(C(=O)Nc3ccc(C)c(C(=O)O)c3)c(CCC34CC5CC(CC(C5)C3)C4)[nH]2)c(C)c1
26.3 | Cc1ccccc1-c1nc(C(=O)Nc2cccc(C(=O)O)c2)c(CCC(C)C)[nH]1

Target: T6, Gastrin/cholecystokinin type B receptor (Rattus norvegicus) (UniProt P30553)
T6 sequence (whole entry): T5 sequence (P30553 whole entry)
Test: Antagonist activity against CCK2 receptor estimated from single shifts of pentagastrin concentration-effect curves in the isolated rat stomach; […]
Assay type: functional, tissue-based
Settings: not given

pA2 | SMILES
inactive | O=C(O)c1cccc(NC(=O)c2[nH]c(C3CCCCCCCCCCC3)nc2CCC23CC4CC(CC(C4)C2)C3)c1
inactive | COc1ccc(NC(=O)c2[nH]c(-c3ccccc3C)nc2CCC23CC4CC(CC(C4)C2)C3)cc1C(=O)O
inactive | Cc1ccccc1-c1nc(C(=O)Nc2cccc(C(=O)O)c2)c(CC23CC4CC(CC(C4)C2)C3)[nH]1
